According to ChEMBL document CHEMBL4825713, “Promising Non-cytotoxic Monosubstituted Chalcones to Target Monoamine Oxidase-B” (ACS Med Chem Lett, 2021):

Assays:
[1] = molecular target: T1, Amine oxidase [flavin-containing] B (Homo sapiens, UniProt P27338); assay: Reversible inhibition of recombinant human MAO-B using kynuramine as substrate at 4 times Ki incubated for 20 mins
T1 sequence (P27338 whole entry): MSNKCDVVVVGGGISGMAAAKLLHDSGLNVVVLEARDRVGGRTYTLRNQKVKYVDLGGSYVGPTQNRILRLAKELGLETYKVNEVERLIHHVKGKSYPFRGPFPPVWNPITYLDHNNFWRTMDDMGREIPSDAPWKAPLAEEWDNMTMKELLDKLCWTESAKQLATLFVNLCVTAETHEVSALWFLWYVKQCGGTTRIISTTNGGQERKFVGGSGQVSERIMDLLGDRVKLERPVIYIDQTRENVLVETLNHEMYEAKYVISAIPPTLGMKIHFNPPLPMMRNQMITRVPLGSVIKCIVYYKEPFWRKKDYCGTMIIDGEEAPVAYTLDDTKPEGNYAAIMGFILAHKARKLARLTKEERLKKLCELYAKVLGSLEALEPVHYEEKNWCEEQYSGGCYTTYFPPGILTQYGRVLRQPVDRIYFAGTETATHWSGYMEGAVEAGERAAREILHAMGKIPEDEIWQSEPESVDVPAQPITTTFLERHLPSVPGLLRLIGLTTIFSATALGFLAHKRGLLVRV

[2] = molecular target: T1, Amine oxidase [flavin-containing] B; assay: Competitive inhibition of recombinant human MAO-B expressed in baculovirus infected BTI cells using varying concentration of kynuramine as substrate at 5 to 40 nM by Lineweaver-burk plot analysis; details: dose 5-40 nM
Summary of the method: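 Initial velocities of human recombinant MAO-B measured at varied kynuramine concentrations, without inhibitor and with inhibitor at 5–40 nM. Data plotted as Lineweaver–Burk double reciprocals (1/v0 vs 1/[S]). Inhibition mode assigned from which intercept changes, x-intercept (−1/Km) versus y-intercept (1/Vmax). Mean ± SD of three independent experiments.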

inhibition (INH) [1] | inhibition (INH) [2] | SMILES
Active |  | O=C(/C=C/c1ccccc1)c1ccc(C(F)(F)F)cc1
Active | Active | O=C(/C=C/c1ccccc1)c1cccc(C(F)(F)F)c1
Active |  | O=C(/C=C/c1ccccc1[N+](=O)[O-])c1ccccc1
